Source: PubChem (several laboratories)
Hits are enriched below; roughly 2.1% of the tested compounds scored in any of these assays.
PfGluPho inh = PfG6PD (Plasmodium falciparum) enzyme inhibition; PfGluPho enzyme, NADPH resazurin-diaphorase fluorescence; 0.78% of 350,000 active; inhibition, % at 20 µM; AID 504690;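 active = inhibition reaching at least a set limit at 20 µM in the primary screen, cut at about 59% in these data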;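 also: 0% = DMSO wells with substrate and 100% = DMSO wells lacking glucose-6-phosphate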
aDG glyco act = increases alpha dystroglycan glycosylation; activation, % at 10 µM; AID 624168; Pro5-aDG cells, alpha-DG glycosylation AlphaScreen (IIH6); 0% Pro5, 100% B10-LARGE cell signal; 0.22% of 360,000 active;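 active = activation of at least 8% versus controls, or a plate z-score of at least 8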;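 also: Pro5 are CHO cells carrying HIG-tagged alpha-DG that lacks glycosylation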
HKDC1 inh = inhibitors of human hexokinase HKDC1 | inhibition, % at 20 µM | 0.16% of 340,000 active | Q2TB90 | AID 493160 | recombinant HKDC1, G6PDH/diaphorase resazurin coupled fluorescence;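 active = inhibition above about 35% when tested at 20 µM, limit read from the data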;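 also: plate controls were DMSO wells with enzyme for no effect and DMSO wells lacking enzyme for full effect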
Target sequence (Q2TB90 whole entry, looked up): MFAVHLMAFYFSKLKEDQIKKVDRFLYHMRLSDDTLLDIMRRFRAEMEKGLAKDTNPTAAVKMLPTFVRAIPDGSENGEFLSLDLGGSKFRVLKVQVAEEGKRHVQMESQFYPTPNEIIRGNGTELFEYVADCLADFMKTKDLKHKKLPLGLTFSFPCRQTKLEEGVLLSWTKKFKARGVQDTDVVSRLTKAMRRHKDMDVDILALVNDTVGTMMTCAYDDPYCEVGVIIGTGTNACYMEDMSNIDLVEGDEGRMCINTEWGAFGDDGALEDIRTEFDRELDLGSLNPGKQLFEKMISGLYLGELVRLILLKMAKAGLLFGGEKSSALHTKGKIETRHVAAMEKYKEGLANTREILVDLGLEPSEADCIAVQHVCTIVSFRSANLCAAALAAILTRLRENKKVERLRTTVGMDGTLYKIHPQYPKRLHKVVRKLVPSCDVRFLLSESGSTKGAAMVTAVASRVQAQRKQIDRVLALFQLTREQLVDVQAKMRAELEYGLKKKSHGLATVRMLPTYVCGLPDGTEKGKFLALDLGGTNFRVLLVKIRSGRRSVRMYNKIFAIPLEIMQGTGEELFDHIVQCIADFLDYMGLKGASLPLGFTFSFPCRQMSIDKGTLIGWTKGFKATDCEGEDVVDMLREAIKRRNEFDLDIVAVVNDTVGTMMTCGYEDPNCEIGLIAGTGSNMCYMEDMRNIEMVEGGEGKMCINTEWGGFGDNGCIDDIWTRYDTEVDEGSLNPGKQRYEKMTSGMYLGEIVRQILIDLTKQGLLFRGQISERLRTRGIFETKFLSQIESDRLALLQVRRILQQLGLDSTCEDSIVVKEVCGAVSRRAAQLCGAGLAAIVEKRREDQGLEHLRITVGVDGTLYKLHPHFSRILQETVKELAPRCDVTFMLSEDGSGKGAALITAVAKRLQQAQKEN
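Incubation: 90 min at room temperature in dark / Material: recombinant HKDC1 (HK5) hexokinase enzyme, produced in-house / Quantity: enzyme 5 µg/mL final / Compound: one dose of 20 µM, 1% DMSO / Reagent: glucose and ATP substrates / Buffer or medium: Tris pH 8.0 buffer with MgCl2, Tween-20, BSA, BME / Technique: resorufin fluorescence at 613 nm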
Beta2AR agonist = human beta-2 adrenergic receptor agonism by FAP; P07550; Am2.2-beta2AR cells, FAP receptor internalization, flow cytometry; response, % (concentration not given with the values); 0.43% of 340,000 active; AID 504454;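 active = response above a set limit, near 3 SD of response in nonfluorescent compounds, cut at about 42% in these data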
UCH37 inh = blocks the human deubiquitinase UCH37; Q9Y5K5; purified proteasome/UCH37, Ub-AMC cleavage fluorescence; inhibition, % (concentration not given with the values); 0.33% of 330,000 active;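 active = mean inhibition over replicate wells above about 20%, limit read from the data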;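 also: 0% = compound-free wells with enzyme and 100% = wells lacking proteasome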
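Schedule: 30 min plus 25 min, room temperature / Material: human UCH37 within purified proteasomes / Technique: AMC fluorescence intensity at 355/460 nm / Buffer or medium: pH 7.4 Tris-HCl (50 mM) with ovalbumin, ATP-MgCl2, DTT / Controls: wells without proteasome as full block, compound-free enzyme plus substrate as uninhibited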
Cardio protect = modulators protecting cardiomyocytes from myocardial damage | H9c2 cardiomyocytes, H2O2 injury protection, ATPLite, 2 h | protection from H2O2 cell death, % at 20 µM | 0.63% of 360,000 active | AID 588492;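 active = compounds giving at least 50% protection of heart cells from peroxide-induced death in the single-dose screen, raw or plate-pattern-corrected value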;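 also: 0% = DMSO wells with peroxide and 100% = DMSO wells without peroxide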
PfG6PD confirm = PfG6PD inhibition, single-dose confirmed; shares compounds with PfGluPho inh; recombinant PfGluPho, NADPH-diaphorase-resazurin fluorescence; inhibition, % at 20 µM; 34% of 2,400 active; AID 504753;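 active = inhibition of at least 50% at 20 µM in any single replicate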;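 also: 0% = DMSO with substrate and 100% = DMSO lacking glucose-6-phosphate substrate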
Diaphorase 10uM = counter-screen for P. falciparum G6PD inhibitors: diaphorase inhibitors, oxidizers | shares compounds with PfGluPho inh | diaphorase-coupled resazurin reduction, fluorescence, NADPH 10 uM | inhibition, % at 20 µM | 39% of 820 active | AID 504862;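 active = average inhibition reaching 50% or more with the compound at 20 µM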;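 also: resorufin red fluorescence formed as diaphorase reduces resazurin using NADPH; 0% = DMSO with enzyme and 100% = DMSO without enzyme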
Diaph ctr 30uM = diaphorase inhibition or oxidation at 30 uM NADPH. 29% of 820 active. shares compounds with PfGluPho inh. inhibition, % at 20 µM. Diaphorase/resazurin coupled assay, resorufin fluorescence;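 active = inhibition averaging 50% or more, tested at 20 µM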;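 also: 0% = DMSO with enzyme and 100% = DMSO wells lacking diaphorase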
* = called active by the depositor; nt = no result given.

SMILES	PfGluPho inh	aDG glyco act	HKDC1 inh	Beta2AR agonist	UCH37 inh	Cardio protect	PfG6PD confirm	others
CC1(OC(=O)C2CCCC2)C(=O)C=C2C=C(c3ccsc3)N(C3CCCC3)C=C2C1=O (stereo not drawn)	63.2*	0.3	23.2	2.2	3.0	-2.1	38.0
NC(=O)NN=CCCc1ccccc1	nt	nt	nt	nt	5.3	nt	nt
c1ccc(N2CCN(c3nc(NCc4ccco4)c4ccccc4n3)CC2)cc1	6.7	3.8	2.9	14.2	-23.7	-25.1	nt
N#Cc1c(-c2cccnc2)c2c([nH]c1=S)CCCC2	57.9	0.1	6.1	8.7	0.9	-1.4	nt
Cc1cc(Cl)c(S(=O)(=O)NN=Cc2ccc3c(c2)OCO3)c(Cl)c1	nt	nt	nt	nt	1.7	nt	nt
CC(C)c1nnc(NC(=O)c2cccc(-n3cnnn3)c2)s1	76.4*	0.0	-8.7	-5.5	0.0	5.0	55.9*	Diaphorase 10uM=53.2*;Diaph ctr 30uM=41.6
C=CCSc1nnc(NC(=O)c2ccc3c(c2)OCCO3)s1	98.7*	-0.1	nt	nt	nt	-7.0	30.7
COc1cc2nc(N3CCN(c4cc(C)ccc4C)CC3)nc(N)c2cc1OC	10.6	-0.4	-0.3	27.9	-64.2	-19.6	nt
Cc1ccc(Nc2cc(C)nc(N3CCOCC3)n2)cc1	61.3*	0.0	0.5	11.4	0.4	3.3	11.8
C=C(C)Cn1c(SCC(=O)NN=Cc2cccc(O)c2)nc2ccccc2c1=O	nt	nt	nt	nt	2.1	nt	nt
COc1cc([N+](=O)[O-])cc(C=NNC(=O)C(O)(c2ccccc2)c2ccccc2)c1O	nt	nt	nt	nt	12.0	nt	nt
CC(Nc1cc(N2CCN(S(C)(=O)=O)CC2)ccc1[N+](=O)[O-])c1ccccc1 (stereo not drawn)	59.7*	-0.6	1.2	4.6	7.6	2.2	24.7
CN(C)c1nc(NN=Cc2ccccc2O)nc(Nc2ccc(F)cc2)n1	nt	nt	nt	nt	5.8	nt	nt
Oc1ccc(NCc2ccc(OCc3ccccc3)cc2)cc1	66.1*	1.7	9.7	0.4	-2.3	-8.6	25.8
COc1cc(/C=N/Nc2nncn2N)ccc1OCc1c(C)no[n+]1[O-]	82.1*	0.2	2.9	-0.2	nt	12.5	62.7*	Diaphorase 10uM=34.4;Diaph ctr 30uM=23.9
O=c1cc(-c2ccc(O)cc2)oc2ccccc12	3.2	0.1	-4.6	-7.6	-3.2	22.2	nt
CCOC(=O)C=c1sc(=C(C#N)C(N)=O)n(-c2ccccc2)c1=O	nt	nt	nt	nt	4.6	nt	nt
CCn1c2ccccc2nc2cc3c(cc21)c(Cl)c(=O)c1ccccc13	93.8*	-0.2	nt	nt	nt	-11.4	40.5
CCOc1ccc(C(=O)Nc2nnc(C(C)C)s2)cc1OCC	1.8	0.0	-3.2	-20.9	4.4	14.9	nt
CCc1nnc(N/N=C/c2ccc(O)c(OC)c2)n1N	71.7*	0.1	3.5	7.4	nt	-2.7	24.0
COc1ccccc1-c1nc(C(=O)NCC2CCCO2)cc2c1[nH]c1ccccc12 (stereo not drawn)	63.6*	0.1	0.0	-4.4	-30.2	1.9	16.6
CNc1nc(=S)[nH]c2ccccc12	10.4	-0.1	-2.5	-3.1	1.8	-1.3	nt
O=C(CNC(=O)c1cccs1)NCC(=O)OCC(=O)c1ccc([N+](=O)[O-])cc1	67.1*	0.2	14.2	6.1	3.5	-7.7	62.9*	Diaphorase 10uM=3.2;Diaph ctr 30uM=-2.1
COc1ccc(OC)c(N=c2ssnc2Cl)c1	82.0*	-0.4	3.3	3.8	3.9	-0.6	30.2
COc1cc(C=NNc2nncn2N)ccc1OC(C)=O	nt	nt	nt	nt	4.4	nt	nt
SMILES	PfGluPho inh	aDG glyco act	HKDC1 inh	Beta2AR agonist	UCH37 inh	Cardio protect	PfG6PD confirm	others
O=C(NC(=S)Nc1ccc(-c2ccc(CO)o2)cc1)c1cccs1	80.9*	0.1	4.0	1.3	6.1	23.7	4.7
Cc1cccc(N/N=C/c2ccc(O)c(O)c2O)c1	84.2*	0.2	14.4	3.6	nt	34.2	43.5
CCCCN1C(=O)C2ON(c3ccccc3C)C(c3ccco3)C2C1=O (stereo not drawn)	72.6*	0.3	2.7	1.4	2.6	1.2	18.8
CCOc1ccc(C=NNC(=O)Cc2ccccc2)cc1CN1CC2CC(C1)c1cccc(=O)n1C2 (stereo not drawn)	nt	nt	nt	nt	4.2	nt	nt
Cc1ccc(O)c(CP(=O)(c2ccccc2)c2ccccc2)c1	13.6	0.1	-4.9	-1.4	5.0	-1.1	nt
CCn1c(SCC(=O)Nc2ccc(C)cc2)nnc1-c1cnccn1	67.8*	0.1	0.3	-7.6	5.3	-0.8	16.1
O=C(NN=Cc1ccco1)C1CC(=O)N(c2ccccc2)C1 (stereo not drawn)	nt	nt	nt	nt	4.9	nt	nt
O=C(/C=C/c1ccco1)N1CCN(S(=O)(=O)/C=C/c2ccccc2)CC1	9.2	0.2	-2.5	-0.9	2.2	2.7	nt
CC1(OC(=O)CCc2ccccc2)C(=O)C=C2C=C(c3ccc(C#N)cc3)N(c3ccccc3)C=C2C1=O (stereo not drawn)	71.5*	0.0	31.6	6.9	-0.7	7.5	23.2
Cc1nn(-c2ccc(F)cc2)c(Cl)c1C=NNC(=O)c1ccc(O)cc1	nt	nt	nt	nt	1.9	nt	nt
O=C1c2ccccc2NC(c2ccc(Cl)cc2Cl)N1Cc1ccccc1 (stereo not drawn)	8.9	0.0	1.1	5.2	-46.9	-14.1	nt
CC(=NNC(=O)c1ccc(C)cc1)C1C(=O)c2ccccc2C1=O	nt	nt	nt	nt	18.9	nt	nt
CCOc1cc(C=NNC(=O)c2ccc(NC(=O)CC)cc2)ccc1OC(=O)c1ccccc1	nt	nt	nt	nt	5.9	nt	nt
O=C(Cn1nc2ccccc2n1)NN=Cc1ccc(F)cc1	nt	nt	nt	nt	2.5	nt	nt
Cc1cc(C)c(S(=O)(=O)Nc2ccc(O)cc2)cc1C	33.0	0.2	-1.3	0.3	2.4	-6.9	nt
Cc1ccc(/C=C/C(=O)N2CC(C)CC(C)C2)o1 (stereo not drawn)	72.0*	-0.5	11.8	5.5	5.3	-29.0	29.1
N=c1n(CCN2CCCCC2)c2ccccc2n1CC(=O)c1ccc(Cl)c(Cl)c1	93.0*	5.4*	-3.4	29.3	nt	8.1	4.2
COc1cccc(C=NNC(=O)CNC(=O)c2cccnc2)c1O	nt	nt	nt	nt	-0.1	nt	nt
COCCN(C(=S)Nc1c(C)cc(C)cc1C)C(C)c1cccnc1 (stereo not drawn)	69.1*	0.1	-8.2	-1.2	3.1	-0.1	29.6
COc1ccc(C)cc1Nc1nc(-c2c[nH]c3ccccc23)cs1	60.1*	-0.1	-3.6	-22.4	-7.3	-14.4	-8.3
Cc1c(/C=C/C(=O)c2ccc(C(C)C)cc2)cnn1C	67.9*	1.7	0.4	7.2	2.2	-14.7	42.5
Cc1csc(NN=Cc2cccnc2)n1	nt	nt	nt	nt	10.7	nt	nt
COc1cccc(-c2nnc3sc(-c4cccs4)nn23)c1	5.3	0.5	-1.7	-2.2	-6.2	8.2	nt
